From ChEMBL document CHEMBL1139414, “Conformationally constrained analogues of diacylglycerol. 29. Cells sort diacylglycerol-lactone chemical zip codes to produce diverse and selective biological activities” (J Med Chem, 2008)
The source made the active and inactive calls. No cut-off for these calls is given here.

What follows are compounds tested against Protein kinase C alpha type (Mus musculus, UniProt P20444) (assay: Displacement of [3H]PDBu form mouse PKCalpha by scintillation counting). Settings: not given.
How it was run: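 Partially purified mouse PKCα; competition with [³H]PDBU. ID50 obtained by fitting a sigmoidal competition curve and converted to Ki = ID50/(1+L/Kd). Pure compounds tested at 6–7 concentrations; crude library compounds at a single 1 μM concentration. Triplicates per concentration, at least three experiments; mean ± SEM.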

| Compound | Ki |
| --- | --- |
| COc1ccc(/C=C2\CC(CO)(COC(=O)c3ccc(N(C)C)cc3)OC2=O)cc1 (racemic; form 2) | 359 nM |
| COc1ccc(/C=C2\CC(CO)(COC(=O)c3ccc(OC)cc3)OC2=O)cc1 (racemic; form 2) | 332 nM |
| COc1ccc(/C=C2\CC(CO)(COC(=O)c3c(C(C)C)cc(C(C)C)cc3C(C)C)OC2=O)cc1 (racemic; form 2) | 197 nM |
| COc1ccc(C(=O)OCC2(CO)C/C(=C\c3ccc(N(C)C)cc3)C(=O)O2)cc1 (racemic; form 2) | 890 nM |
| COc1ccc(/C=C2\CC(CO)(COC(=O)c3c(C)cc(C)cc3C)OC2=O)cc1 (racemic; form 2) | 119 nM |
| CN(C)c1ccc(/C=C2\CC(CO)(COC(=O)c3ccc([N+](=O)[O-])cc3)OC2=O)cc1 (racemic; form 2) | 1230 nM |
| O=C1OC(CO)(COC(=O)c2ccc([N+](=O)[O-])cc2)C/C1=C\c1ccc([N+](=O)[O-])cc1 (racemic; form 2) | 127 nM |

Other lines, results leading:

| Ki | Compound |
| --- | --- |
| 21.5 nM | CCCC(CCC)C(=O)OCC1(CO)C/C(=C\c2ccc(Cl)c(F)c2)C(=O)O1 (racemic; form 2) |
| 41 nM | CC(CC(=O)OCC1(CO)C/C(=C/c2cccc(C(F)(F)F)c2)C(=O)O1)CC(C)(C)C (racemic; form 2) |
| 158 nM | CC(C)C(=O)OCC1(CO)C/C(=C/c2ccccc2C(F)(F)F)C(=O)O1 (racemic; form 2) |
| 96 nM | CCCCC(CC)C(=O)OCC1(CO)C/C(=C\c2ccc(N(C)C)cc2)C(=O)O1 (racemic; form 2) |
| 9.3 nM | CCCC(CCC)C(=O)OCC1(CO)C/C(=C\c2ccc(F)c(Cl)c2)C(=O)O1 (racemic; form 2) |

Each compound was assayed on CHO (assay: Translocation of GFP-tagged PKCepsilon from cytosol to membrane compartment of CHO cells by confocal microscopy). Settings: not given.

| Compound | Activity |
| --- | --- |
| CCCCC(CC)C(=O)OCC1(CO)C/C(=C\c2ccc(F)c(Br)c2)C(=O)O1 (racemic; form 2) | Active |

What follows are compounds tested on LNCaP (assay: Induction of apoptosis in human LnCAP cells pretreated at 20 uM for 16 hrs followed by 20 Gy radiation assessed after 24 hrs post radiation by fluorescence microscopy). Settings: not given.
Type: functional, cell-based
How it was run: (§1)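 LNCaP cells in RPMI-1640 with 0.2% human albumin replacing FCS from 24 h before the experiment; pretreated 16 h with compound (10 or 20 μM), then 20 Gy irradiation. Fixed 24 h post radiation, stained with bis-benzimide and scored by fluorescence microscopy; cells with ≥3 apoptotic bodies counted apoptotic. Average of two experiments ± SD.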

| Compound | Activity |
| --- | --- |
| CCCC(CCC)C(=O)OCC1(CO)C/C(=C\c2ccc(C(F)(F)F)cc2)C(=O)O1 (racemic; form 1) | Active |
| CCCC(CCC)C(=O)OCC1(CO)C/C(=C\c2ccc(F)cc2)C(=O)O1 (racemic; form 1) | Active |

What follows are compounds tested on NK92 (assay: Induction of IFN-gamma production in human NK92 cells at 1 ug/mL after 6 hrs by ELISA). Settings: not given.
Type: functional, cell-based
How it was run: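 NK92 cells (10⁶ cells/mL) in RPMI with 10% FCS, glutamine and Pen/Strep at 37 °C for 6 h with derivative (1 μg/mL) alone or with IL12 (100 u/10⁶ cells), in duplicate wells. IFN-γ in supernatants by ELISA.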

| Compound | Activity |
| --- | --- |
| CCCC(CCC)C(=O)OCC1(CO)C/C(=C\c2ccc(C(F)(F)F)cc2)C(=O)O1 (racemic; form 1) | Active |
| CCCCC(CC)C(=O)OCC1(CO)C/C(=C\c2ccc(Cl)c(F)c2)C(=O)O1 (racemic; form 2) | Active |
| CCCCC(CC)C(=O)OCC1(CO)C/C(=C\c2ccc(Cl)cc2)C(=O)O1 (racemic; form 2) | Active |

These compounds were tested on MCF-10A (assay: Induction of human MCF10A cell motility at 10 uM after 20 hrs by photomicroscopy relative to diacylglycerol-lactone). Settings: not given.
Type: functional, cell-based
How it was run: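 MCF-10A cells seeded in a small circular area through a 10-hole manifold; at manifold removal, compound added to a final 10 μM (vehicle 1% v/v DMSO), 37 °C, 5% CO₂. Radial spread imaged over 20 h; radius in microns expressed as a ratio to the radius from the DAG-lactone positive control. Triplicate measurements.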

| Compound | Activity |
| --- | --- |
| CCC(C(=O)OCC1(CO)C/C(=C\c2ccc(-c3ccc(C(F)(F)F)cc3)cc2)C(=O)O1)c1ccccc1 (racemic; form 2) | Active |
| CCCCC(CC)C(=O)OCC1(CO)C/C(=C\c2ccc(F)c(Br)c2)C(=O)O1 (racemic; form 2) | Active |

These compounds were tested on CHO (assay: Translocation of GFP-tagged PKCalpha from cytosol to membrane compartment of CHO cells by confocal microscopy). Settings: not given.

| Compound | Activity |
| --- | --- |
| CCCCC(CC)C(=O)OCC1(CO)C/C(=C\c2ccc(F)c(Br)c2)C(=O)O1 (racemic; form 2) | Active |

The compounds below were run against Transcription factor Jun (Mus musculus) (UniProt P05627) (assay: Activation of AP1 expressed in BALB/c mouse JB6 cells coexpressing luciferase reportet gene at 100 ng/mL after 18 hrs relative to 12-O-tetradecanoylphorbol-13-O-acetate). Settings: not given.
Sequence of Transcription factor Jun (Mus musculus) (P05627 whole entry): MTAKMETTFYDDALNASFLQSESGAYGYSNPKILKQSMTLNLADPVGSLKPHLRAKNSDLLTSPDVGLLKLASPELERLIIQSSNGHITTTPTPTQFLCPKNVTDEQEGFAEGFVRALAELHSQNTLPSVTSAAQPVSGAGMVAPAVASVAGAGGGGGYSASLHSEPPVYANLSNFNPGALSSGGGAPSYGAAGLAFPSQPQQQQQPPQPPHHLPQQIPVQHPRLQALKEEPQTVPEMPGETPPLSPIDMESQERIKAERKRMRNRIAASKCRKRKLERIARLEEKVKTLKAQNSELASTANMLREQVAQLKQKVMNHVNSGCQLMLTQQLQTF
Type: cell-based
How it was run: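 JB6 P+ cells seeded at 10⁴, transfected with 4x AP-1 luciferase reporter (0.2 μg DNA) using a 3:1 lipid reagent ratio; on day 3 treated with DMSO, TPA (10 ng/mL) or DAG-lactone (100 ng/mL); luciferase read 18 h later. Values normalized to TPA-induced activity; average of 6 independent assays.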

| Activity | Compound |
| --- | --- |
| Active | CCCC(CCC)C(=O)OCC1(CO)C/C(=C\c2ccc(C(F)(F)F)cc2)C(=O)O1 (racemic; form 1) |
| Active | CCCC(CCC)C(=O)OCC1(CO)C/C(=C\c2ccc(F)cc2)C(=O)O1 (racemic; form 1) |
| Active | CCCCC(CC)C(=O)OCC1(CO)C/C(=C\c2ccc(Cl)c(F)c2)C(=O)O1 (racemic; form 2) |
| Active | CCCCC(CC)C(=O)OCC1(CO)C/C(=C\c2ccc(Cl)cc2)C(=O)O1 (racemic; form 2) |

These compounds were tested on LNCaP (assay: Antitumor activity against human LnCAP cells transplanted in Swiss nude mouse assessed as reduction in ataxia telengiectasia mutated gene level at 12 mg/kg, ip administered as 2 injections at 24 hrs intervals assessed after 8 weeks by radioimmunoassay). Settings: in the assay text read “48 hrs after first injection” for “after 8 weeks”.
Type: functional, organism-based
Design: dose 12 mg/kg
How it was run: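 Orthotopic LNCaP prostate tumors (~100 mm³) in Swiss nude mice; 12 mg/kg i.p., two injections 24 h apart, prostate resected 48 h after first injection. ATM measured in tumor extracts relative to vehicle control.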

| Compound | Activity |
| --- | --- |
| CCCC(CCC)C(=O)OCC1(CO)C/C(=C\c2ccc(C(F)(F)F)cc2)C(=O)O1 (racemic; form 1) | Active |

What follows are compounds tested on CHO (assay: Translocation of GFP-tagged PKCbeta from cytosol to membrane compartment of CHO cells). Settings: not given.
Type: functional, cell-based
How it was run: (§2)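 GFP-tagged PKC isoforms overexpressed in CHO cells; live-cell localization followed by confocal microscopy before and after ligand (300 nM). Representative of 2 (PKCβ, ε) or 3 (PKCα, δ) independent experiments.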

| Compound | Activity |
| --- | --- |
| CCCCC(CC)C(=O)OCC1(CO)C/C(=C\c2ccc(F)c(Br)c2)C(=O)O1 (racemic; form 2) | Active |

These compounds were tested against T1, Ras guanyl-releasing protein 3 (Homo sapiens, UniProt Q8IV61) (assay: Binding affinity to RasGRP3). Settings: not given.
T1 sequence (Q8IV61 whole entry): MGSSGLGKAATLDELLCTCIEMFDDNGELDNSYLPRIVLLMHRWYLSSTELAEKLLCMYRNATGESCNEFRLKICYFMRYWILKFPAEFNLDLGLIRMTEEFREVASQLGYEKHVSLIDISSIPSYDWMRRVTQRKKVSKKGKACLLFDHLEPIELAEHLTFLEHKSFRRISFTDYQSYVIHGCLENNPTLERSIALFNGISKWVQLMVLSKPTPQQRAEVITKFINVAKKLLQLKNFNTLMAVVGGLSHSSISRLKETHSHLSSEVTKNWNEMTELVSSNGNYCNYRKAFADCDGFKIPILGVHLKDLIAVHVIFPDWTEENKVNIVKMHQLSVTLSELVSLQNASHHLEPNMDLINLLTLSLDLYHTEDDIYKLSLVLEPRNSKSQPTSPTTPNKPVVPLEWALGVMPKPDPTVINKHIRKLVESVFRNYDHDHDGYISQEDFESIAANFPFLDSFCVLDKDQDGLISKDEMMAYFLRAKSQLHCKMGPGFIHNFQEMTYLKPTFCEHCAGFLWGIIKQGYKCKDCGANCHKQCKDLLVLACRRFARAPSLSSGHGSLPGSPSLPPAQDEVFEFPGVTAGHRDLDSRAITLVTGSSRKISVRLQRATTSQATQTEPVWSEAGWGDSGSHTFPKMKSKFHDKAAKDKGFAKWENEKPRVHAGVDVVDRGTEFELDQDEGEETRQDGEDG

| Compound | Ki |
| --- | --- |
| O=C1OC(CO)(COC(=O)c2ccc([N+](=O)[O-])cc2)C/C1=C\c1ccc([N+](=O)[O-])cc1 (racemic; form 2) | 2.22 nM |

The compounds below were run on LNCaP (assay: Antitumor activity against human LnCAP cells transplanted in Swiss nude mouse assessed as inhibition of tumor growth at 12 mg/kg, ip administered daily 16 hrs prior to 10 Gy radiation during first week followed by 2 injections at 48 hrs intervals during second week assessed after 8 weeks by radioimmunoassay). Settings: not given.
Type: functional, organism-based
Design: dose 12 mg/kg
How it was run: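 Male Swiss nude mice (8–10 weeks) implanted orthotopically in prostate with 3.0×10⁶ LNCaP cells; used when serum PSA was 5.0–15.0 ng/mL. Drug 12 mg/kg i.p. in DMSO, 16 h before each 1 Gy local pelvic fraction (daily, Mon–Fri, total 10 Gy) in week 1, then two injections 48 h apart in week 2. Serum PSA by radioimmunoassay through week 8; mean per group.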

| Compound | Activity |
| --- | --- |
| CCCC(CCC)C(=O)OCC1(CO)C/C(=C\c2ccc(C(F)(F)F)cc2)C(=O)O1 (racemic; form 1) | Active |

What follows are compounds tested on LNCaP (assay: Induction of apoptosis in human LnCAP cells pretreated at 10 uM for 16 hrs followed by 20 Gy radiation assessed after 24 hrs post radiation by fluorescence microscopy). Settings: not given.
Type: functional, cell-based
How it was run: as §1

| Compound | Activity |
| --- | --- |
| CCCC(CCC)C(=O)OCC1(CO)C/C(=C\c2ccc(C(F)(F)F)cc2)C(=O)O1 (racemic; form 1) | Active |
| CCCC(CCC)C(=O)OCC1(CO)C/C(=C\c2ccc(F)cc2)C(=O)O1 (racemic; form 1) | Active |

The compounds below were run on CHO (assay: Translocation of GFP-tagged mouse PKCdelta from cytosol to membrane compartment of CHO cells by confocal microscopy). Settings: Cricetulus griseus.
Type: functional, cell-based
How it was run: as §2

| Compound | Activity |
| --- | --- |
| CCCCC(CC)C(=O)OCC1(CO)C/C(=C\c2ccc(F)c(Br)c2)C(=O)O1 (racemic; form 2) | Active |
